Assay results from ChEMBL document CHEMBL1255268, “Antimicrobial activities of Ceftaroline and ME1036 tested against clinical strains of community-acquired methicillin-resistant Staphylococcus aureus” (2008).
≈ marks a conversion by molar mass, not a printed value.

What was measured:
Type in all cases: functional
[1] = system: Staphylococcus aureus; test: Antimicrobial activity against community-acquired methicillin resistant Staphylococcus aureus expressing PVL and mec type IV gene by broth microdilution method
How it was run: (§1)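 Reference broth microdilution MICs per CLSI, with CLSI interpretive criteria (M100-S17) used for susceptible/resistant categories. Panel: 152 CA-MRSA clinical isolates from human infections, collected 2000–2005 at 47 US medical centres. Strains typed by multiplex PCR for SCCmec type (mecA as internal control), with products run on 2% agarose in Tris-acetate-EDTA and stained with ethidium bromide.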

[2] = system: Staphylococcus aureus; test: Antimicrobial activity against community-acquired methicillin resistant Staphylococcus aureus expressing PVL and mec type IV gene assessed as resistant strains by broth microdilution method; how it was run: as §1
[3] = system: Staphylococcus aureus; test: Antimicrobial activity against community-acquired methicillin resistant Staphylococcus aureus expressing PVL gene and mec type IV gene assessed as susceptible strains by broth microdilution method; how it was run: as §1

C[C@@H](O)[C@H]1C(=O)N2C(C(=O)[O-])=C(c3cn4cnc(C(=O)c5ccc[n+](CC(N)=O)c5)c4s3)[C@H](C)[C@H]12
MIC50 [1]: 0.12 µg/mL (≈ 0.242 µM) | MIC90 [1]: 0.25 µg/mL (≈ 0.505 µM)

CCCCCCCCCC(=O)N[C@@H](Cc1c[nH]c2ccccc12)C(=O)N[C@H](CC(N)=O)C(=O)N[C@@H](CC(=O)O)C(=O)N[C@@H]1C(=O)NCC(=O)N[C@@H](CCCN)C(=O)N[C@@H](CC(=O)O)C(=O)N[C@H](C)C(=O)N[C@@H](CC(=O)O)C(=O)NCC(=O)N[C@H](CO)C(=O)N[C@@H]([C@H](C)CC(=O)O)C(=O)N[C@@H](CC(=O)c2ccccc2N)C(=O)O[C@@H]1C
MIC [1]: 0.25 µg/mL (≈ 0.154 µM) | MIC50 [1]: 0.25 µg/mL (≈ 0.154 µM) | MIC90 [1]: 0.5 µg/mL (≈ 0.309 µM) | Activity [2]: 0% | Activity [3]: 100%

CO/N=C(\C(=O)N[C@@H]1C(=O)N2C(C(=O)O)=C(CSc3nc(=O)c(O)nn3C)CS[C@H]12)c1csc(N)n1 [CEFTRIAXONE]
MIC50 [1]: 32 µg/mL (≈ 57.7 µM) | MIC90 [1]: > 32 µg/mL | Activity [2]: 98.7% | Activity [3]: 0%

CCC[C@@H]1C[C@@H](C(=O)N[C@@H]([C@H]2O[C@H](SC)[C@H](O)[C@@H](O)[C@H]2O)[C@H](C)Cl)N(C)C1 [CLINDAMYCIN]
MIC [1]: ≤ 0.25 µg/mL | MIC50 [1]: ≤ 0.25 µg/mL | MIC90 [1]: ≤ 0.25 µg/mL | Activity [2]: 0% | Activity [3]: 100%

CC[C@H]1OC(=O)[C@H](C)[C@@H](O[C@H]2C[C@@](C)(OC)[C@@H](O)[C@H](C)O2)[C@H](C)[C@@H](O[C@@H]2O[C@H](C)C[C@H](N(C)C)[C@H]2O)[C@](C)(O)C[C@@H](C)C(=O)[C@H](C)[C@@H](O)[C@]1(C)O [ERYTHROMYCIN]
MIC50 [1]: > 8 µg/mL | MIC90 [1]: > 8 µg/mL | Activity [2]: 98% | Activity [3]: 1.3%

C[C@@H](O)[C@H]1C(=O)N2C(C(=O)O)=C(SCCNC=N)C[C@H]12 [IMIPENEM ANHYDROUS]
MIC [1]: ≤ 0.5 µg/mL | MIC50 [1]: ≤ 0.5 µg/mL | MIC90 [1]: ≤ 0.5 µg/mL | Activity [2]: 0% | Activity [3]: 100%

C[C@H]1COc2c(N3CCN(C)CC3)c(F)cc3c(=O)c(C(=O)O)cn1c23.C[C@H]1COc2c(N3CCN(C)CC3)c(F)cc3c(=O)c(C(=O)O)cn1c23.O [LEVOFLOXACIN]
MIC50 [1]: 0.25 µg/mL | MIC90 [1]: 0.5 µg/mL | Activity [2]: 7.2% | Activity [3]: 92.8%

CC(=O)NC[C@H]1CN(c2ccc(N3CCOCC3)c(F)c2)C(=O)O1 [LINEZOLID]
MIC50 [1]: 2 µg/mL (≈ 5.93 µM) | MIC90 [1]: 2 µg/mL (≈ 5.93 µM) | Activity [3]: 100%

C[C@@H](O)[C@H]1C(=O)N2C(C(=O)O)=C(S[C@@H]3CN[C@H](C(=O)N(C)C)C3)[C@H](C)[C@H]12 [MEROPENEM]
MIC50 [1]: 2 µg/mL (≈ 5.22 µM) | MIC90 [1]: 2 µg/mL (≈ 5.22 µM) | Activity [2]: 0% | Activity [3]: 98%

CN(C)[C@@H]1C(O)=C(C(N)=O)C(=O)[C@@]2(O)C(O)=C3C(=O)c4c(O)cccc4[C@@](C)(O)[C@H]3C[C@@H]12 [TETRACYCLINE]
MIC [1]: ≤ 0.5 µg/mL | MIC50 [1]: ≤ 0.5 µg/mL | MIC90 [1]: ≤ 0.5 µg/mL | Activity [2]: 4.6% | Activity [3]: 94.7%

CN[C@H](CC(C)C)C(=O)N[C@H]1C(=O)N[C@@H](CC(N)=O)C(=O)N[C@H]2C(=O)N[C@H]3C(=O)N[C@H](C(=O)N[C@H](C(=O)O)c4cc(O)cc(O)c4-c4cc3ccc4O)[C@H](O)c3ccc(c(Cl)c3)Oc3cc2cc(c3O[C@@H]2O[C@H](CO)[C@@H](O)[C@H](O)[C@H]2O[C@H]2C[C@](C)(N)[C@H](O)[C@H](C)O2)Oc2ccc(cc2Cl)[C@H]1O [VANCOMYCIN]
MIC50 [1]: 1 µg/mL (≈ 0.69 µM) | MIC90 [1]: 1 µg/mL (≈ 0.69 µM) | Activity [2]: 0% | Activity [3]: 100%
